Experiment [1] relates to MDA-MB-231. The experiment can be described thus: Inhibition of cell migration of human MDA-MB-231 cells at 10 uM incubated for 48 hrs by wound healing assay. Format: functional, cell-based. In a few lines: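 MDA-MB-231 monolayer grown overnight to confluence and scratched with a pipette tip. Debris washed off with L15 medium, then cells kept in serum-free L15 with compound (1 and 10 µM) for 48 h. Migration into the wound photographed by phase-contrast microscopy at 0, 24 and 48 h.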

In the next experiment the target is T1, Interstitial collagenase (Homo sapiens, UniProt P03956).
T1 sequence (P03956 whole entry): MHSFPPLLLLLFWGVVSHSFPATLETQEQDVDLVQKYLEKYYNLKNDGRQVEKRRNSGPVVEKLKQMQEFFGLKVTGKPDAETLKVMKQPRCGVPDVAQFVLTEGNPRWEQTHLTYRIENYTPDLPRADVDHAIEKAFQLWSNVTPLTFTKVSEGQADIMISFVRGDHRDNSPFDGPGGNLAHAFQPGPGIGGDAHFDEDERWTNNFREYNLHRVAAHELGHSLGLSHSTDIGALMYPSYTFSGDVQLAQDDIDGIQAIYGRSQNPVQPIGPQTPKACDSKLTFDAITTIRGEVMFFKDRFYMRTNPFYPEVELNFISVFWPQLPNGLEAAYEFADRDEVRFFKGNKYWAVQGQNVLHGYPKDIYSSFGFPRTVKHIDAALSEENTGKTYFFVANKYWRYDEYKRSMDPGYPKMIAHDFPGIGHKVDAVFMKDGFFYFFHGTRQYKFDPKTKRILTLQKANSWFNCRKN
The experiment can be described thus: Inhibition of human recombinant MMP1 catalytic domain incubated for 20 mins by fluorimetric assay. A digest of the protocol:
(§1)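 Diluted recombinant MMP enzyme pre-incubated 20 min at room temperature with varied inhibitor concentrations in 50 mM Tris–HCl, 150 mM NaCl, 5 mM CaCl2, 0.05% Brij-35, pH 7.5; total assay volume 100 µl.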

The target in experiment [2] is T2, 72 kDa type IV collagenase (Homo sapiens, UniProt P08253). The experiment can be described thus: Inhibition of human recombinant MMP2 catalytic domain incubated for 20 mins by fluorimetric assay. A digest of the protocol: as §1
Target sequence in this assay (P08253 whole entry, the tested form may be a part): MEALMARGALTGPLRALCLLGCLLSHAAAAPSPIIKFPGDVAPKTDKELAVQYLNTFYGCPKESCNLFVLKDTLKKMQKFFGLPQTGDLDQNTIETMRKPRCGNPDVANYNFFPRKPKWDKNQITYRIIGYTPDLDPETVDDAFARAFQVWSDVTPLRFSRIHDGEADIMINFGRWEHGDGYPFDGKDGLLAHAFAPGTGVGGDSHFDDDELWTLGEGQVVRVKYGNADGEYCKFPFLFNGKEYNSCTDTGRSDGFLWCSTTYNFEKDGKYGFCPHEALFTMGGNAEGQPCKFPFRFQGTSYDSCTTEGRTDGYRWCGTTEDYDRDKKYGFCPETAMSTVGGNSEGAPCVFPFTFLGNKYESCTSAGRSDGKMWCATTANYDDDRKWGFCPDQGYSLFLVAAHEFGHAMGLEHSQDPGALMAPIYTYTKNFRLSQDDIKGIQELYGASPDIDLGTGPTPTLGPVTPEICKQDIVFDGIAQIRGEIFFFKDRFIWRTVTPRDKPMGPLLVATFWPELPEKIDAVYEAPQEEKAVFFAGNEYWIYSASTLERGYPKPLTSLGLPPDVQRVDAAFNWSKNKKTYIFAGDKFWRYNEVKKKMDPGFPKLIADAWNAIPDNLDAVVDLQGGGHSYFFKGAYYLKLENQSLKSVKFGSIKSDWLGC
For experiment [3], the target named is T3, Stromelysin-1 (Homo sapiens, UniProt P08254). The experiment can be described thus: Inhibition of human recombinant MMP3 catalytic domain incubated for 20 mins by fluorimetric assay. A digest of the protocol:
as §1

The target in experiment [4] is T4, Matrix metalloproteinase-9 (Homo sapiens, UniProt P14780). The experiment in a line: Inhibition of human recombinant MMP9 catalytic domain incubated for 20 mins by fluorimetric assay. In a few lines:
as §1

For experiment [5], the target named is T5, Macrophage metalloelastase (Homo sapiens, UniProt P39900). The experiment can be described thus: Inhibition of human recombinant MMP12 catalytic domain incubated for 20 mins by fluorimetric assay. In a few lines: as §1
T5 sequence (P39900 whole entry, the tested form may be a part): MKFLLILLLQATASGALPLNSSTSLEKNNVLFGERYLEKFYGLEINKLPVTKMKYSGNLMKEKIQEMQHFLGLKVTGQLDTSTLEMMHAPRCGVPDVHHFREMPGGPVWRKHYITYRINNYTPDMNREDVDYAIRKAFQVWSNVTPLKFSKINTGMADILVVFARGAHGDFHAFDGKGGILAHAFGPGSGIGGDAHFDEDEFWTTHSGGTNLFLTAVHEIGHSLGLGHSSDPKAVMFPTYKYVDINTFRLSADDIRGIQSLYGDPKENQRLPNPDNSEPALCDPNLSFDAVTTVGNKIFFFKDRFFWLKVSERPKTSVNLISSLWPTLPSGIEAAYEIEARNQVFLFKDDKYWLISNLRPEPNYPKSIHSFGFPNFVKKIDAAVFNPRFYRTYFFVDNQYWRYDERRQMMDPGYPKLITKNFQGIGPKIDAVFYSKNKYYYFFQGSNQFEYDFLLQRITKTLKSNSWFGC
Experiment [6] has as its target T6, Collagenase 3 (Homo sapiens, UniProt P45452). The experiment can be described thus: Inhibition of human recombinant MMP13 catalytic domain incubated for 20 mins by fluorimetric assay. In a few lines: as §1
The target in experiment [7] is T7, Interstitial collagenase (Homo sapiens) (UniProt P03956).
T7 sequence (whole entry): T1 sequence (P03956 whole entry)
The experiment in a line: Inhibition of human recombinant MMP1 catalytic domain at 10 uM incubated for 20 mins by fluorimetric assay. A digest of the protocol: as §1

For experiment [8], the target named is T2, 72 kDa type IV collagenase. The experiment in a line: Inhibition of human recombinant MMP2 catalytic domain at 10 uM incubated for 20 mins by fluorimetric assay. In a few lines:
as §1
Target sequence in this assay (P08253 110-660 limits assumed): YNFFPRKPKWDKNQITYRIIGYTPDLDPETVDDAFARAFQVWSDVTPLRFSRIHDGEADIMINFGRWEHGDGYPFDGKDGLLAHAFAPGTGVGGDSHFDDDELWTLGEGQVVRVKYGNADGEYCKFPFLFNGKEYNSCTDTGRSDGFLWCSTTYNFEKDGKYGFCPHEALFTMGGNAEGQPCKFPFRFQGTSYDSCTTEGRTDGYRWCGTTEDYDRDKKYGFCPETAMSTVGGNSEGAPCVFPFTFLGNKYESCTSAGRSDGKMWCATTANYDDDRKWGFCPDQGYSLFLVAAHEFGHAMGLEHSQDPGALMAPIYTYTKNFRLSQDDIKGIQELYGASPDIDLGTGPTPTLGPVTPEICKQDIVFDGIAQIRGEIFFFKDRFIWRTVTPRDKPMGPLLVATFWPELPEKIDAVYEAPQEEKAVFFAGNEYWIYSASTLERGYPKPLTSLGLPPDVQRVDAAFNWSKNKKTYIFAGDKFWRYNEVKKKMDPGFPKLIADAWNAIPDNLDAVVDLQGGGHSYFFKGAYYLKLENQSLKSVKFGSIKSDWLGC

The target in experiment [9] is T3, Stromelysin-1. The experiment can be described thus: Inhibition of human recombinant MMP3 catalytic domain at 10 uM incubated for 20 mins by fluorimetric assay. A digest of the protocol:
as §1

For experiment [10], the target named is T4, Matrix metalloproteinase-9. The experiment can be described thus: Inhibition of human recombinant MMP9 catalytic domain at 10 uM incubated for 20 mins by fluorimetric assay. In a few lines: as §1
The target of experiment [11] is T5, Macrophage metalloelastase. The experiment can be described thus: Inhibition of human recombinant MMP12 catalytic domain at 10 uM incubated for 20 mins by fluorimetric assay. In a few lines: as §1
The target in experiment [12] is T6, Collagenase 3. The experiment can be described thus: Inhibition of human recombinant MMP13 catalytic domain at 10 uM incubated for 20 mins by fluorimetric assay. In a few lines:
as §1

Experiment [13] relates to MDA-MB-231. The experiment in a line: Inhibition of MMP2 protein expression in human MDA-MB-231 cells at 50 uM incubated for 24 hrs by Western blot. It counts as functional, cell-based. In a few lines:
(§2)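 MDA-MB-231 cells co-incubated with 20 ng/ml TPA and test compound at 50 µM for 24 h, then lysed. Lysates centrifuged 10000g, 10 min, 4 °C, run on 10% SDS–PAGE, transferred to PVDF, blocked overnight at 4 °C in TBST with 5% skim milk. Probed with anti-MMP-2 and anti-MMP-9 antibodies; GAPDH as loading control.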
(In general: Immunoblotting shows a protein as a band on a membrane.)

Experiment [14] deals with MDA-MB-231. The experiment in a line: Inhibition of active MMP9 protein expression in human MDA-MB-231 cells at 50 uM incubated for 24 hrs by Western blot. Format: functional, cell-based. A digest of the protocol: as §2
Experiment [15] deals with MDA-MB-231. The experiment in a line: Inhibition of pro-MMP9 protein expression in human MDA-MB-231 cells at 50 uM incubated for 24 hrs by Western blot. It counts as functional, cell-based. A digest of the protocol:
as §2

For experiment [16], the system named is MDA-MB-231. The experiment can be described thus: Effect on cell proliferation of human MDA-MB-231 cells at 50 uM incubated for 24 hrs. Format: functional, cell-based.

This passage reports inhibition and IC50 results from ChEMBL document CHEMBL2046344, “Natural products as a gold mine for selective matrix metalloproteinases inhibitors” (Bioorg Med Chem, 2012).

As usually defined, the inhibition is the share of the control response that was lost under treatment. By IC50 is commonly meant the concentration at which inhibition is half-maximal.

The source made the active and inactive calls. No cut-off for these calls is given here.

T4 sequence (P14780 whole entry, the tested form may be a part): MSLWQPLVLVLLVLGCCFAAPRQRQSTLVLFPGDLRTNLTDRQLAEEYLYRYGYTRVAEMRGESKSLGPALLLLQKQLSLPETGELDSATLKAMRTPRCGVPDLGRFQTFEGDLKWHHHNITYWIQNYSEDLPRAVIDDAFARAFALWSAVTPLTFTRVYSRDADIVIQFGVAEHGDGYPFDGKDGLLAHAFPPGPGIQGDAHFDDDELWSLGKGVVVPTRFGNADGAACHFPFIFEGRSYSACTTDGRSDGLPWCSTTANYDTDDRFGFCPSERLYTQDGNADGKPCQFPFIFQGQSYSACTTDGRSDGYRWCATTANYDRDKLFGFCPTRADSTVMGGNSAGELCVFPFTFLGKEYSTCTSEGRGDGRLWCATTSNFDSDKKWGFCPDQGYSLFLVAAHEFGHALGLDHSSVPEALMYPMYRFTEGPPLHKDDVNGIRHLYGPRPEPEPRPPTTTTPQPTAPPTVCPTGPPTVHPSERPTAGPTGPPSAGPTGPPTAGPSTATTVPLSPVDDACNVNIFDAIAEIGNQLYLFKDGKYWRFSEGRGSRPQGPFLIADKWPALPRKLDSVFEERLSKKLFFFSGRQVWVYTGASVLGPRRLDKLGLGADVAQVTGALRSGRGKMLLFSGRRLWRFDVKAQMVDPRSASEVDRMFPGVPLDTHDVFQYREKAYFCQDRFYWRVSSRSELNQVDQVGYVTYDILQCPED
T3 sequence (P08254 whole entry, the tested form may be a part): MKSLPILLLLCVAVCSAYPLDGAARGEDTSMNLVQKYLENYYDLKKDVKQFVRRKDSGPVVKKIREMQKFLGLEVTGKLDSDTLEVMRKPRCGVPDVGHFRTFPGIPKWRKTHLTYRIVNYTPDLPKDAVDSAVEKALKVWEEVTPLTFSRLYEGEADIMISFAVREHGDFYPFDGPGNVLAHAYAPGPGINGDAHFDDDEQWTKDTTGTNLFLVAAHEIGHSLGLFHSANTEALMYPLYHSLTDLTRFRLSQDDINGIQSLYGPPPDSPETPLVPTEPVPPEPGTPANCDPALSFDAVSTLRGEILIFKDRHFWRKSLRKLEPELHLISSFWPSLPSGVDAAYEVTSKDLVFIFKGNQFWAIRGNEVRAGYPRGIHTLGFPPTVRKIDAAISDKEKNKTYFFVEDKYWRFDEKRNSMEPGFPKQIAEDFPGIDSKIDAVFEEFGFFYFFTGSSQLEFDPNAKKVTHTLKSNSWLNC

Regarding `COC(=O)[C@@H](Cc1ccc(O)c(O)c1)OC(=O)/C=C/c1ccc(O)c2c1[C@H](C(=O)OC)[C@@H](c1ccc(O)c(O)c1)O2` [DIMETHYL LITHOSPERMATE], the inhibition result with MDA-MB-231 [1], with MDA-MB-231 [13] and in the experiment with MDA-MB-231 [14] was “Active” in each case. Besides, the IC50 on Interstitial collagenase stood at 8.23 µM; in experiment [2] it was 11.6 µM; on Stromelysin-1 [3], 8.15 µM; in [4], 0.99 µM; in [5], 0.67 µM; on Collagenase 3 [6], 18.5 µM. Also, the inhibition (in [7]; in [8]; at Stromelysin-1 [9]; in experiment [10]; in experiment [11]; at Collagenase 3 [12]) was more than 30% throughout. The inhibition entry in the experiment with MDA-MB-231 [15] and with MDA-MB-231 [16] was “inactive” throughout.
